ChEMBL document CHEMBL1955778, “Design and synthesis of novel 7-aminoquinazoline derivatives: antitumor and anticonvulsant activities” (Bioorg Med Chem Lett, 2012)

Assays:
Mus musculus [1] = assay: Anticonvulsant activity in mouse assessed as protection against pentylenetetrazol-induced seizure at 1 mmol/kg, ip administered 30 min prior to pentylenetetrazol-challenge measured after 60 mins relative to control; assay type: functional
Mus musculus [2] = assay: Anticonvulsant activity in ip dosed mouse assessed as protection against pentylenetetrazol-induced seizure administered 30 min prior to pentylenetetrazol-challenge measured after 60 mins; assay type: functional
How it was run: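 Mice received several doses for quantification. ED50 taken as the dose protecting 50% of mice against pentylenetetrazol-induced seizures.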

Mus musculus [3] = assay: Anticonvulsant activity in mouse assessed as protection against strychnine-induced seizure at 1 mmol/kg, ip administered 30 min prior to strychnine-challenge measured after 60 mins relative to control; assay type: functional
[4] = Therapeutic index, ratio of LD50 for mouse to ED50 for pentylenetetrazol-induced seizure in mouse; assay type: organism-based; details: in vivo, read-out: Ratio LD50/ED50
How it was run: (§1)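 In mice, LD50 is the dose causing 50% mortality. ED50 is the dose protecting 50% of mice against pentylenetetrazole-induced seizures. Therapeutic index = LD50/ED50.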

Mus musculus [5] = organism: Mus musculus; assay: Protective index, ratio of TD50 for mouse to ED50 for pentylenetetrazol-induced seizure in mouse; assay type: functional
How it was run: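 Mice. Index is TD50/ED50. TD50 is the dose causing minimal neurological toxicity in 50% of mice in the Chimney test. ED50 is the dose protecting 50% of mice against pentylenetetrazole-induced seizures. Both are estimated from testing at several doses.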

[6] = Neurotoxicity in ip dosed mouse assessed as impaired motor coordination administered 30 mins prior to test by chimney test; assay type: toxicity, organism-based; details: in vivo
How it was run: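 Mice, Chimney test. TD50 is the dose that produces minimal neurological toxicity (impaired motor coordination) in 50% of animals, estimated from testing at several doses.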

Mus musculus [7] = assay: Anticonvulsant activity in mouse assessed as protection against maximal electroshock-induced seizure at 1 mmol/kg, ip administered 30 min prior to maximal electroshock-challenge measured after 60 mins relative to control; assay type: functional
Mus musculus [8] = assay: Anticonvulsant activity in mouse assessed as protection against picrotoxin-induced seizure at 1 mmol/kg, ip administered 30 min prior to picrotoxin-challenge measured after 60 mins relative to control; assay type: functional
[9] = Toxicity in ip dose mouse assessed as mortality; assay type: organism-based; details: in vivo; how it was run: as §1
CCRF-CEM = assay: Growth inhibition of human CCRF-CEM cells at 10 uM relative to control; assay type: functional; details: read-out: GI
How it was run: (§2)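 Each cell line in a 60-line human tumour panel exposed to one 10 μM concentration. Growth inhibition percentage computed as 100 minus the percentage activity relative to control.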

UACC-257 = assay: Growth inhibition of human UACC257 cells at 10 uM relative to control; assay type: functional; details: read-out: GI
How it was run: (§3)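 Single-dose screen across the 60-cell-line human tumor panel at 10 μM. Growth inhibition is reported as a percentage, taken as 100 minus the % growth relative to untreated control.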

ACHN = assay: Growth inhibition of human ACHN cells at 10 uM relative to control; assay type: functional; details: read-out: GI; how it was run: as §2
U-251 = assay: Growth inhibition of human U251 cells at 10 uM relative to control; assay type: functional; details: read-out: GI; how it was run: as §3
A498 = assay: Growth inhibition of human A498 cells at 10 uM relative to control; assay type: functional; details: read-out: GI; how it was run: as §2
A549 = assay: Growth inhibition of human A549 cells at 10 uM relative to control; assay type: functional; details: read-out: GI; how it was run: as §2
BT-549 = assay: Growth inhibition of human BT549 cells at 10 uM relative to control; assay type: functional; details: read-out: GI; how it was run: as §2
SNB-19 = assay: Growth inhibition of human SNB19 cells at 10 uM relative to control; assay type: functional; details: read-out: GI; how it was run: as §3
SK-MEL-28 = assay: Growth inhibition of human SK-MEL-28 cells at 10 uM relative to control; assay type: functional; details: read-out: GI; how it was run: as §2
RPMI-8226 = assay: Growth inhibition of human RPMI8226 cells at 10 uM relative to control; assay type: functional; details: read-out: GI; how it was run: as §2
SNB-75 = assay: Growth inhibition of human SNB75 cells at 10 uM relative to control; assay type: functional; details: read-out: GI; how it was run: as §3
OVCAR-5 = assay: Growth inhibition of human OVCAR5 cells at 10 uM relative to control; assay type: functional; details: read-out: GI; how it was run: as §2
KM12 = assay: Growth inhibition of human KM12 cells at 10 uM relative to control; assay type: functional; details: read-out: GI; how it was run: as §2
Malme-3M = assay: Growth inhibition of human MALME-3M cells at 10 uM relative to control; assay type: functional; details: read-out: GI; how it was run: as §2
HT-29 = assay: Growth inhibition of human HT-29 cells at 10 uM relative to control; assay type: functional; details: read-out: GI; how it was run: as §2
SF-539 = assay: Growth inhibition of human SF539 cells at 10 uM relative to control; assay type: functional; details: read-out: GI; how it was run: as §2
UACC-62 = assay: Growth inhibition of human UACC62 cells at 10 uM relative to control; assay type: functional; details: read-out: GI; how it was run: as §3
MCF7 = assay: Growth inhibition of human MCF7 cells at 10 uM relative to control; assay type: functional; details: read-out: GI; how it was run: as §2
MDA-MB-435 = assay: Growth inhibition of human MDA-MB-435 cells at 10 uM relative to control; assay type: functional; details: read-out: GI; how it was run: as §2
UO-31 = assay: Growth inhibition of human UO31 cells at 10 uM relative to control; assay type: functional; details: read-out: GI; how it was run: as §3
K562 = assay: Growth inhibition of human K562 cells at 10 uM relative to control; assay type: functional; details: read-out: GI; how it was run: as §2
SR = assay: Growth inhibition of human SR cells at 10 uM relative to control; assay type: functional; details: read-out: GI; how it was run: as §3
OVCAR-3 = assay: Growth inhibition of human OVCAR3 cells at 10 uM relative to control; assay type: functional; details: read-out: GI; how it was run: as §2
PC-3 = assay: Growth inhibition of human PC3 cells at 10 uM relative to control; assay type: functional; details: read-out: GI; how it was run: as §2
HCT-15 = assay: Growth inhibition of human HCT15 cells at 10 uM relative to control; assay type: functional; details: read-out: GI; how it was run: as §2
CAKI-1 = assay: Growth inhibition of human CAKI-1 cells at 10 uM relative to control; assay type: functional; details: read-out: GI; how it was run: as §2
SW-620 = assay: Growth inhibition of human SW620 cells at 10 uM relative to control; assay type: functional; details: read-out: GI; how it was run: as §3
EKVX = assay: Growth inhibition of human EKVX cells at 10 uM relative to control; assay type: functional; details: read-out: GI; how it was run: as §2
SK-MEL-5 = assay: Growth inhibition of human SK-MEL-5 cells at 10 uM relative to control; assay type: functional; details: read-out: GI; how it was run: as §2

With `Cc1ccccc1-n1c(C)nc2cc(/N=C/c3ccc(F)cc3)ccc2c1=O` as the compound, how does the Activity (Mus musculus [1]) read?
Its Activity is 100%.

And the ED50 (Mus musculus [2])?
The ED50 was 310 µmol/kg.

And the Activity (Mus musculus [3])?
The Activity was 0%.

What about the selectivity ratio [4] of the same compound?
The selectivity ratio was 5.5.

What about the “Ratio TD50/ED50” value (Mus musculus [5]) of the same compound?
Its value is 3.

What about the TD50 at 0.5 h [6] of the same compound?
Its TD50 at 0.5 h is 930 µmol/kg.

And the Activity (Mus musculus [7])?
Its Activity is 100%.

What about the Activity (Mus musculus [8]) of the same compound?
The Activity was 75%.

And the LD50 [9]?
Its LD50 is 1710 µmol/kg.

For `Cc1ccccc1-n1c(C)nc2cc(/N=C/c3ccc(Cl)cc3)ccc2c1=O`, which Activity (Mus musculus [1]) is on record?
The Activity was 100%.

What about the ED50 (Mus musculus [2]) of the same compound?
Its ED50 is 350 µmol/kg.

What about the Activity (Mus musculus [3]) of the same compound?
The Activity was 0%.

What about the selectivity ratio [4] of the same compound?
Its selectivity ratio is 4.6.

What about the “Ratio TD50/ED50” value (Mus musculus [5]) of the same compound?
The value was 2.54.

What about the TD50 at 0.5 h [6] of the same compound?
Its TD50 at 0.5 h is 890 µmol/kg.

What about the Activity (Mus musculus [7]) of the same compound?
The Activity was 100%.

What about the Activity (Mus musculus [8]) of the same compound?
Its Activity is 50%.

What about the LD50 [9] of the same compound?
Its LD50 is 1810 µmol/kg.

Which results are given for `Cc1ccccc1-n1c(C)nc2cc(/N=C/c3ccccc3)ccc2c1=O`?
Activity (Mus musculus [1]): 0%; Activity (Mus musculus [3]): 0%; Activity (Mus musculus [7]): 50%

Which results are given for `Cc1ccccc1-n1c(C)nc2cc(N3C(=O)C=CC3=O)ccc2c1=O`?
Activity (Mus musculus [1]): 0%; Activity (Mus musculus [3]): 0%; Activity (Mus musculus [7]): 33%

Which results are given for `CCOC(=O)Nc1ccc2c(=O)n(-c3ccccc3C)c(C)nc2c1`?
Activity (Mus musculus [1]): 100%; inhibition of growth at 10 µM (CCRF-CEM): 2.2%; inhibition of growth at 10 µM (UACC-257): 7%; ED50 (Mus musculus [2]): 740 µmol/kg; inhibition of growth at 10 µM (ACHN): 4%; inhibition of growth at 10 µM (U-251): 4.5%; inhibition of growth at 10 µM (A498): 4%; inhibition of growth at 10 µM (A549): 3%; inhibition of growth at 10 µM (BT-549): 3.5%; Activity (Mus musculus [3]): 0%; inhibition of growth at 10 µM (SNB-19): 5.7%; inhibition of growth at 10 µM (SK-MEL-28): 1.72%; selectivity ratio [4]: 2.6; inhibition of growth at 10 µM (RPMI-8226): 6.5%; inhibition of growth at 10 µM (SNB-75): 21.3%; Ratio TD50/ED50 (Mus musculus [5]): 2.4; inhibition of growth at 10 µM (OVCAR-5): 3.2%; TD50 at 0.5 h [6]: 1780 µmol/kg; Activity (Mus musculus [7]): 100%; inhibition of growth at 10 µM (KM12): 12%; inhibition of growth at 10 µM (Malme-3M): 5.4%; inhibition of growth at 10 µM (HT-29): 7.8%; inhibition of growth at 10 µM (SF-539): 17.2%; inhibition of growth at 10 µM (UACC-62): 15.8%; inhibition of growth at 10 µM (MCF7): 5%; inhibition of growth at 10 µM (MDA-MB-435): 41.6%; inhibition of growth at 10 µM (UO-31): 24.1%; inhibition of growth at 10 µM (K562): 6.2%; inhibition of growth at 10 µM (SR): 24.1%; inhibition of growth at 10 µM (OVCAR-3): 3.8%; inhibition of growth at 10 µM (PC-3): 11.2%; inhibition of growth at 10 µM (HCT-15): 6.4%; inhibition of growth at 10 µM (CAKI-1): 5.3%; inhibition of growth at 10 µM (SW-620): 2%; inhibition of growth at 10 µM (EKVX): 11.6%; LD50 [9]: 1930 µmol/kg; inhibition of growth at 10 µM (SK-MEL-5): 2.4%

For `Cc1ccccc1-n1c(C)nc2cc(/N=C/c3ccco3)ccc2c1=O`, which Activity (Mus musculus [1]) is on record?
The Activity was 0%.

And the Activity (Mus musculus [3])?
Its Activity is 0%.

What about the Activity (Mus musculus [7]) of the same compound?
The Activity was 50%.
